What was measured:
[1] = folding enthalpy; higher = less favourable; fluorescence melt of hairpins on a sequencing array, two-state fit; settings: sodium 0.088 M
Procedure, shortened: (§1)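 Folding enthalpy and melting temperature come from bootstrapped two-state fits to Cy3 fluorescence of library hairpins carrying annealed Cy3 and quencher oligos on a sequenced MiSeq flow cell. Imaging was done in 50 mM Na-HEPES pH 8.0, 25 mM NaCl, stepping by 2.5 °C up to 60 °C, and signals were normalised to pre-quench Cy3 and to control constructs. Results of four replicates were combined by inverse variance, and fitted temperatures were raised by 9.35 °C to match UV melts.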

[2] = melting temperature; fluorescence melt of hairpins on a sequencing array, two-state fit, raised by 9.35 °C to match UV melts; settings: sodium 0.088 M
Procedure, shortened: as §1

Sequence | folding enthalpy [1] [kcal/mol] | Tm [2] [°C]
GCAACGCGAAAGCGACGC ((..(((....)))..)) | -15.9 | 48.5
GAGACGGGAAACCGCCTC (((.(((....))).))) | -33.7 | 49.1
GCTGAGGGAAACTTCAGC (((((.(....).))))) | -32.5 | 48.6
GATCCCATTGGGGATC ((((((....)))))) | -38.2 | 62.1
GCTGACGAAAGTCTGAGC ((((((....)))..))) | -20.1 | 43.5
GCCCGGCGAAAGCCCAGC ((..(((....)))..)) | -9.79 | 32.7
GATCGTAAAAACGATC ((((((....)))))) | -31.8 | 50.3
GTCGAAACGAAAGTTGAC (((..(((....)))))) | -18.5 | 37.2
CGCGGAAAATTCCGCG ((((((....)))))) | -32 | 68.3
GTGGGGGCGAAAGCCCAC (((..(((....)))))) | -15.1 | 65.5
GATCAAAACCTTGATC ((((((....)))))) | -32.5 | 44.4
GACAGGGGAAACCCCGTC (((.(((....))).))) | -24.6 | 50.3
GCATCGCGAAAGCTATGC ((((.((....)).)))) | -24.1 | 59
GTCTGACCGAAAGGTGAC (((..(((....)))))) | -19.3 | 38.9
GAACGGGGAAACTCGTTC (((((.(....).))))) | -48.7 | 50.8
GCGGAAGGAAACTTTCGC (((.(((....))).))) | -36.1 | 53
GATCAGGATCCTGATC ((((((....)))))) | -53.1 | 54.3
GATCATTAACATGATC ((((((....)))))) | -28.6 | 44.7
AGCGGGAAACCGCT (((((....))))) | -19.1 | 67.1
GGCTCGGGAAACCGAGTC (.(((((....))))).) | -29.9 | 61.5
GATCGCGCGGGCGATC ((((((....)))))) | -32.9 | 67.2
GATCTAACTGTAGATC ((((((....)))))) | -24.2 | 39.1
GGAAGTCCGAAAGGATCC (((..(((....)))))) | -11.9 | 28.7

Sequence | folding enthalpy [1] [kcal/mol] | Tm [2] [°C]
GCTGACGGAAACGTTGGC ((..(((....)))..)) | -27.3 | 47
GCGCTGCGAAAGCATAGC ((..(((....)))..)) | -22.7 | 52.7
GATGTCCGAAAGGAGATC (((.(((....))).))) | -28.9 | 50.3
GCCACGTCGAAAGACGGC (((..(((....)))))) | -10.8 | 49.5
GATCACATCCGTGATC ((((((....)))))) | -46 | 56.6
GGTAGTCGAAAGACACC (((.(((....)))))) | -20.1 | 50.4
GCGCATGGAAACATACGC (((.(((....))).))) | -40.6 | 49.5
GCCGACGGAAACGCCGAC (.((.((....)).)).) | -16.7 | 36.4
GTCCTAGGAAACCAGGAC (((((.(....).))))) | -28.6 | 45.3
GACTACCGAAAGGTTGTC (((.(((....))).))) | -31.3 | 53.1
GGTGCCGAAAGGCTACC ((((((....))).))) | -17.2 | 57.8
GGTTTCGGAAACGAGATC (.(.(((....))).).) | -11.6 | 27.7
CGACCACGGAAACGTTCG (((..(((....)))))) | -12.3 | 30.5
GTTCCCGAAAGGGAAAAC ((((((....)))..))) | -10.8 | 41
GGTCGCGAAAGCGGACC ((((((....))).))) | -22.9 | 67.1
GATTGCGAAAGCAGATC ((((((....))).))) | -15.8 | 42.9
GTATGACGAAAGTCTTAC (((.(((....))).))) | -24.7 | 47.2
GATCGGCGCACCGATC ((((((....)))))) | -37.4 | 59.9
GCACAGCGAAAGCGTTGC (((..((....))..))) | -15.5 | 48.2
GATCAAAACGTTGATC ((((((....)))))) | -28.1 | 39.8
GATCCCACCTGGGATC ((((((....)))))) | -35.6 | 60.1
GATATCGGAAACGATATC (((((((....))))))) | -42.4 | 56.7
GCAATTGCGAAAGCATGC (((..(((....)))))) | -14.9 | 40.2

Sequence | folding enthalpy [1] [kcal/mol] | Tm [2] [°C]
GGATGCCGAAAGGCCTCC (((.(((....))).))) | -24.9 | 50.5
GCGAAAAATCGC ((((....)))) | -9.87 | 36.2
GCGTCAAAACGC ((((....)))) | -21.2 | 51.6
GCTAGAGGAAACTCTGGC ((.((((....)))).)) | -37.9 | 48
CGCGGATCTCTCCGCG ((((((....)))))) | -51 | 66.8
GAACAGCGAAAGCTTTTC (((.(((....))).))) | -19.9 | 37.8
GAAGATGGAAACGTCTTC (((((.(....).))))) | -33.9 | 43.2
GGCAGCGAAAGCTAGCC ((((((....))).))) | -32.9 | 62
GGCTTATCGAAAGATGCC (((..(((....)))))) | -24.1 | 39.8
GCACACGGAAACATGTGC (((((.(....).))))) | -35.2 | 47.4
GGCTCCGAAAGGACCGCC ((((((....)))..))) | -19.8 | 53.3
GTAGCCGGAAACGGTTGC (.(.(((....))).).) | -15.2 | 36.4
GCAATGCGAAAGCGATGC (((..((....))..))) | -20.6 | 53
GATCGTGCATACGATC ((((((....)))))) | -37.7 | 60.5
GGCTTGGGAAACCGAGCC ((((.((....)).)))) | -54.1 | 58.5
GTGGACGAAAGTCGCCAC ((((((....)))..))) | -18 | 43
GATCCCAGTAGGGATC ((((((....)))))) | -35 | 66
GGCGCCGAAAGGCAGGCC ((((((....)))..))) | -25.1 | 64.9
GCAATAGGAAACTACTGC (((.(((....))).))) | -14.5 | 29.8
GGAAAGGGAAACCTTCCC ((.((((....)))).)) | -19.3 | 33.3
GCGGTGCGAAAGCAGAGC ((..(((....)))..)) | -33 | 63.5
GAACCTGAAAAGGTTC ((((((....)))))) | -31.8 | 60.6
GCGTTCGAAAGAACACGC ((((((....)))..))) | -22.1 | 50.5

Sequence | folding enthalpy [1] [kcal/mol] | Tm [2] [°C]
GAAGTCCGAAAGGAGTTC (((.(((....))).))) | -33.7 | 55.2
GTTGGTACGAAAGTAAAC (((..(((....)))))) | -19.1 | 34.6
GGCGATGGAAACATCACC ((.((((....)))).)) | -30.3 | 46.2
GCCGATTCGAAAGAAGGC (((..(((....)))))) | -28.9 | 43.2
GGCGCTCGAAAGAGAGCC (((.(((....))).))) | -36.8 | 67.2
GTGACCCGAAAGGGCAC (((.(((....)))))) | -22.9 | 62.4
GATCAGTGTGCTGATC ((((((....)))))) | -52.8 | 56.6
GGTTAAGGAAACTTGACC (((.(((....))).))) | -30.1 | 40.3
GGCTTTCCGAAAGGAGCC (((..(((....)))))) | -24.5 | 45.2
GGCATGGGAAACCGTGCC ((((.((....)).)))) | -33.2 | 62.7
GCGAGCGAAAGCTGACGC ((((((....)))..))) | -24.7 | 51.1
GGCGCGGGAAACCACGCC ((((.((....)).)))) | -48.2 | 61
GGTCTAGCGAAAGCTACC (((..(((....)))))) | -10.1 | 31.2
GAAAGCGAAAGCTATTC ((((((....))).))) | -12 | 30.4
GGTGACGAAAGTCAAACC ((((((....)))..))) | -17.4 | 46.3
GTTTGCGAAAGCAAAAAC ((((((....)))..))) | -10.9 | 40.3
GCTTAGCGAAAGCTGAGC (((.(((....))).))) | -45.6 | 57.6
GCGGGGCGAAAGCTTCGC (((..((....))..))) | -35.3 | 63
GGGCCTGGAAACAGACCC (((.(((....))).))) | -38.6 | 50.9
CGGGCTCGGAAACGACCG (((..(((....)))))) | -22.6 | 40.6
GATCGCGAAAGCGGGATC ((((((....)))..))) | -14.1 | 45.5
GGCATTCCGAAAGGAGCC (((..(((....)))))) | -23.4 | 43.1
GTTACGGGAAACCGTAGC (.(((((....))))).) | -18.3 | 48.5

— the array DNA melting data of Ke et al. (doi:10.1101/2024.01.08.574731)
